Assay results taken from ChEMBL document CHEMBL2029293, “Fluorophosphonylated nucleoside derivatives as new series of thymidine phosphorylase multisubstrate inhibitors” (J Med Chem, 2012).

Columns and labels:
[1] = biological target: Thymidine phosphorylase (Escherichia coli K-12) (UniProt P07650); experiment: Inhibition of Escherichia coli thymidine phosphorylase at 100 uM incubated for 20 mins at room temperature followed by 5 mins incubation at 90 degC by HPLC analysis
In short: (§1)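 Enzyme from E. coli, combined with thymidine and orthophosphate in Tris buffer. Phosphonic acid added at 1 mM or 100 μM. Incubated 20 min at room temperature, then 5 min at 90 °C. Thymidine separated from thymine by HPLC and percent inhibition calculated.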

[2] = biological target: Thymidine phosphorylase (Escherichia coli K-12) (UniProt P07650); experiment: Inhibition of Escherichia coli thymidine phosphorylase at 1 mM incubated for 20 mins at room temperature followed by 5 mins incubation at 90 degC by HPLC analysis; in short: as §1
[3] = Inhibition of thymidine phosphorylase
Thymidine phosphorylase = Thymidine phosphorylase (Escherichia coli K-12, UniProt P07650); experiment: Competitive inhibition of Escherichia coli thymidine phosphorylase incubated for 20 mins at room temperature followed by 5 mins incubation at 90 degC by Lineweaver-Burk plot analysis
Sequence of Thymidine phosphorylase (P07650 whole entry): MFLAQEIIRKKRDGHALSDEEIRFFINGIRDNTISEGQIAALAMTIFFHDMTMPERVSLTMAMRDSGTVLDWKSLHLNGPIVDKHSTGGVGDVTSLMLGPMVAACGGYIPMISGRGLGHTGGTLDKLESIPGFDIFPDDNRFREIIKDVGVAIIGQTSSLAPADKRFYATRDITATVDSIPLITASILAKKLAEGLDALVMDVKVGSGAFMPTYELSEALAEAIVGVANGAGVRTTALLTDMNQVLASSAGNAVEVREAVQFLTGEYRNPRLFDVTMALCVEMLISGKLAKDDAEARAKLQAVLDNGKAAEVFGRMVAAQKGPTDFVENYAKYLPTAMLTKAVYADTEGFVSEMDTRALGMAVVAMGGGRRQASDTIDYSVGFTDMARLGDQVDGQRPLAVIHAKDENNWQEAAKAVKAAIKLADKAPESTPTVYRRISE

Sequence of Thymidine phosphorylase (Escherichia coli K-12) (P07650 whole entry, looked up): as the sequence (P07650 whole entry) above

Row | Structure (SMILES) | inhibition [1] [%] | inhibition [2] [%] | Ki [3] [µM] | Ki (Thymidine phosphorylase) [µM]
1 | N=C1CCCN1Cc1[nH]c(=O)[nH]c(=O)c1Cl [TIPIRACIL] | – | – | 0.035 | –
2 | Cc1cn(Cc2cn(CC(F)(F)P(=O)(O)O)nn2)c(=O)[nH]c1=O | 9 | 29 | – | –
3 | Cc1cn(C[C@@H](CO)OCP(=O)(O)O)c(=O)[nH]c1=O | – | – | 2 | –
4 | Nc1nc(O)c2ncn(CCCCC(F)(F)P(=O)(O)O)c2n1 | 34 | 74 | – | –
5 | O=P(O)(O)C(F)(F)CCCn1cc(Cn2cnc3c(O)ncnc32)nn1 | 29 | 69 | – | –
6 | Cc1cn(CC(I)CC(F)(F)P(=O)(O)O)c(=O)[nH]c1=O (centres undefined) | 52 | 95 | – | –
7 | Cc1cn(C[C@@H](C)OCP(=O)(O)O)c(=O)[nH]c1=O | – | – | 2 | –
8 | Cc1cn(Cc2cn(CCCC(F)(F)P(=O)(O)O)nn2)c(=O)[nH]c1=O | 36 | 79 | – | –
9 | O=P(O)(O)C(F)(F)CCCCn1cc(Cn2cnc3c(O)ncnc32)nn1 | 35 | 76 | – | –
10 | O=P(O)(O)C(F)(F)CCCCn1cnc2c(O)ncnc21 | 9 | 25 | – | –
11 | Cc1cn(C[C@@H](CF)OCP(=O)(O)O)c(=O)[nH]c1=O | – | – | 2 | –
12 | O=c1ccn(Cc2cn(CCCCC(F)(F)P(=O)(O)O)nn2)c(=O)[nH]1 | 22 | 79 | – | –
13 | Nc1nc(O)c2ncn(Cc3cn(CCCCC(F)(F)P(=O)(O)O)nn3)c2n1 | 35 | 76 | – | –
14 | O=c1ccn(CCCCC(F)(F)P(=O)(O)O)c(=O)[nH]1 | 15 | 44 | – | –
15 | Nc1c(Br)c(=O)[nH]c(=O)n1CCCCCCCCP(=O)(O)O | 64 | – | 142 | 142
16 | Nc1[nH]c(=O)[nH]c(=O)c1Br | 71 | 100 | – | –
17 | Nc1nc(O)c2ncn(CCCC(F)(F)P(=O)(O)O)c2n1 | 4 | 25 | – | –
18 | O=P(O)(O)CCCCCCCCn1ccc2c(O)nc(O)nc21 | – | – | 54 | 54

The remaining lines, values ahead:

Row | inhibition [1] [%] | inhibition [2] [%] | Ki [3] [µM] | Ki (Thymidine phosphorylase) [µM] | Structure (SMILES)
19 | 0 | 36 | – | – | Cc1cn(CCSCCCCC(F)(F)P(=O)(O)O)c(=O)[nH]c1=O
20 | 0 | 23 | – | – | Cc1cn(CCCCP(=O)(O)O)c(=O)[nH]c1=O
21 | 4 | 51 | – | – | Cc1cn(CCCC(F)(F)P(=O)(O)O)c(=O)[nH]c1=O
22 | 56 | 88 | – | – | Cc1cn(CCCCCCCCCCCC(F)(F)P(=O)(O)O)c(=O)[nH]c1=O
23 | 55 | 86 | – | – | Cc1cn(CCCCCCCCCC(F)(F)P(=O)(O)O)c(=O)[nH]c1=O
24 | 20 | 61 | – | – | O=c1[nH]c(=O)n(CCCCC(F)(F)P(=O)(O)O)cc1Br
25 | 68 | 90 | – | 58 | Cc1cn(Cc2cn(CCCCC(F)(F)P(=O)(O)O)nn2)c(=O)[nH]c1=O
26 | 38 | 86 | – | – | Cc1cn(CCCCCCSCCCCC(F)(F)P(=O)(O)O)c(=O)[nH]c1=O
27 | 55 | 85 | – | – | Cc1cn(CCCCCCCCC(F)(F)P(=O)(O)O)c(=O)[nH]c1=O
28 | 40 | 78 | – | – | Cc1cn(CCCCSCCCCC(F)(F)P(=O)(O)O)c(=O)[nH]c1=O
29 | 15 | – | – | – | Cc1cn(CCCCCCCCP(=O)(O)O)c(=O)[nH]c1=O
30 | 15 | 68 | – | – | Cc1cn(CCCCC(F)(F)P(=O)(O)O)c(=O)[nH]c1=O
31 | 43 | 90 | – | – | Cc1cn(CCCSCCCCC(F)(F)P(=O)(O)O)c(=O)[nH]c1=O
